Test [1] relates to Pseudomonas aeruginosa. The test is described as follows: Antimicrobial activity against Pseudomonas aeruginosa isolate OC17355 harboring plasmid JAK16 expressing mexXY gene by broth microdilution method. In kind it is functional. Summed up:
(§1)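 CLSI broth microdilution MIC on P. aeruginosa transformants. Plasmids (control vector pJAK16, pMexXY or cloned mexZ repressor; 200 ng) were electroporated into fresh electrocompetent cells, and transformants were selected on Mueller-Hinton plates with chloramphenicol 200 or 400 μg/ml. Cultures were kept in chloramphenicol 200 μg/ml to maintain the plasmid, with 1 mM IPTG to induce the cloned gene.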

Test [2] has as its system Pseudomonas aeruginosa. Description: Antimicrobial activity against Pseudomonas aeruginosa isolate OC14551 by broth microdilution method. The class given is functional. The essentials: (§2)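 Clinical P. aeruginosa isolates, baseline and posttreatment, collected in ceftobiprole phase III clinical trials. MICs were measured by CLSI broth microdilution.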
(In general: In broth dilution the organism is exposed to a series of concentrations in liquid medium.)

Test [3] deals with Pseudomonas aeruginosa. Description: Antimicrobial activity against Pseudomonas aeruginosa isolate OC16830 harboring plasmid JAK16 expressing mexXY gene by broth microdilution method. The class given is functional. The essentials: as §1
The test system of test [4] is Pseudomonas aeruginosa. Description: Antimicrobial activity against Pseudomonas aeruginosa isolate OC17355 harboring plasmid MexZ expressing mexXY gene by broth microdilution method. The class given is functional. The essentials:
as §1

The test system of test [5] is Pseudomonas aeruginosa. The test is described as follows: Antimicrobial activity against Pseudomonas aeruginosa isolate OC14551 harboring plasmid MexZ expressing mexXY gene by broth microdilution method. The class given is functional. The essentials:
as §1

In test [6] the test system is Pseudomonas aeruginosa. The test is described as follows: Antimicrobial activity against Pseudomonas aeruginosa isolate OC14551 harboring plasmid JAK16 expressing mexXY gene by broth microdilution method. The class given is functional. Summed up: as §1
Test [7] relates to Pseudomonas aeruginosa. The test is described as follows: Antimicrobial activity against Pseudomonas aeruginosa isolate OC16827 harboring plasmid JAK16 expressing mexXY gene by broth microdilution method. In kind it is functional. The essentials: as §1
In test [8] the test system is Pseudomonas aeruginosa. Description: Antimicrobial activity against Pseudomonas aeruginosa PAO1 harboring plasmid MexXY expressing mexXY gene by broth microdilution method. In kind it is functional. The essentials:
as §1

Test [9] relates to Pseudomonas aeruginosa. The test is described as follows: Antimicrobial activity against Pseudomonas aeruginosa isolate OC14812 by broth microdilution method. The class given is functional. Summed up:
as §2

In test [10] the test system is Pseudomonas aeruginosa. Description: Antimicrobial activity against Pseudomonas aeruginosa PAO1 harboring plasmid JAK16 expressing mexXY gene by broth microdilution method. The class given is functional. Summed up:
as §1

The subject of test [11] is Pseudomonas aeruginosa. Description: Antimicrobial activity against Pseudomonas aeruginosa isolate OC14552 by broth microdilution method. The class given is functional. The essentials: as §2
For test [12], the system named is Pseudomonas aeruginosa. The test is described as follows: Antimicrobial activity against Pseudomonas aeruginosa isolate OC16827 harboring plasmid MexXY expressing mexXY gene by broth microdilution method. In kind it is functional. The essentials: as §1
Test [13] deals with Pseudomonas aeruginosa. Description: Antimicrobial activity against Pseudomonas aeruginosa isolate OC16827 by broth microdilution method. The class given is functional. Summed up:
as §2

The subject of test [14] is Pseudomonas aeruginosa. Description: Antimicrobial activity against Pseudomonas aeruginosa isolate OC14812 harboring plasmid JAK16 expressing mexXY gene by broth microdilution method. The class given is functional. Summed up:
as §1

The subject of test [15] is Pseudomonas aeruginosa. Description: Antimicrobial activity against Pseudomonas aeruginosa isolate OC16830 by broth microdilution method. The class given is functional. Summed up: as §2
The subject of test [16] is Pseudomonas aeruginosa. Description: Antimicrobial activity against Pseudomonas aeruginosa PAO1 harboring plasmid MexZ expressing mexXY gene by broth microdilution method. The class given is functional. Summed up:
as §1

Test [17] deals with Pseudomonas aeruginosa. Description: Antimicrobial activity against Pseudomonas aeruginosa isolate OC14805 by broth microdilution method. In kind it is functional. Summed up:
as §2

Test [18] concerns Pseudomonas aeruginosa. The test is described as follows: Antimicrobial activity against Pseudomonas aeruginosa isolate OC17355 by broth microdilution method. The class given is functional. The essentials:
as §2

Test [19] relates to Pseudomonas aeruginosa. Description: Antimicrobial activity against Pseudomonas aeruginosa isolate OC16827 harboring plasmid MexZ expressing mexXY gene by broth microdilution method.
The test system of test [20] is Pseudomonas aeruginosa. Description: Antimicrobial activity against Pseudomonas aeruginosa isolate OC16830 harboring plasmid MexZ expressing mexXY gene by broth microdilution method.
In test [21] the test system is Pseudomonas aeruginosa. The test is described as follows: Antimicrobial activity against Pseudomonas aeruginosa isolate OC14812 harboring plasmid MexZ expressing mexXY gene by broth microdilution method. The class given is functional. Summed up: as §1
The subject of test [22] is Pseudomonas aeruginosa. Description: Antimicrobial activity against Pseudomonas aeruginosa isolate OC17349 by broth microdilution method. In kind it is functional. The essentials:
as §2

Structures are written as SMILES. In brackets after ≈: the same amount, converted by molar mass.

`CO/N=C(\C(=O)N[C@@H]1C(=O)N2C(C(=O)[O-])=C(C[N+]3(C)CCCC3)CS[C@H]12)c1csc(N)n1`: the MIC (as a rule, the least concentration at which growth counts as inhibited) against Pseudomonas aeruginosa [1] amounted to 8 µg/mL (≈ 16.6 µM); against Pseudomonas aeruginosa [2] it was 8 µg/mL (≈ 16.6 µM); in the test on Pseudomonas aeruginosa [3] it was 8 µg/mL (≈ 16.6 µM); against Pseudomonas aeruginosa [4], 2 µg/mL (≈ 4.16 µM); in the test with Pseudomonas aeruginosa [5] it was 4 µg/mL (≈ 8.32 µM); against Pseudomonas aeruginosa [6] it was 16 µg/mL (≈ 33.3 µM). Moreover, the MIC with Pseudomonas aeruginosa [7] worked out at 2 µg/mL (≈ 4.16 µM); against Pseudomonas aeruginosa [8] it was 8 µg/mL (≈ 16.6 µM); against Pseudomonas aeruginosa [9], 8 µg/mL (≈ 16.6 µM); against Pseudomonas aeruginosa [10], 2 µg/mL (≈ 4.16 µM); with Pseudomonas aeruginosa [11], 4 µg/mL (≈ 8.32 µM); in the test on Pseudomonas aeruginosa [12], 8 µg/mL (≈ 16.6 µM). The MIC with Pseudomonas aeruginosa [13] turned out to be 2 µg/mL (≈ 4.16 µM); against Pseudomonas aeruginosa [14] it was 8 µg/mL (≈ 16.6 µM); in the test on Pseudomonas aeruginosa [15] it was 8 µg/mL (≈ 16.6 µM); with Pseudomonas aeruginosa [16] it was 1 µg/mL (≈ 2.08 µM); in the test with Pseudomonas aeruginosa [17], 2 µg/mL (≈ 4.16 µM); against Pseudomonas aeruginosa [18] it was 8 µg/mL (≈ 16.6 µM). Also, the MIC was determined as 2 µg/mL (≈ 4.16 µM) in the test on Pseudomonas aeruginosa [19], 4 µg/mL (≈ 8.32 µM) with Pseudomonas aeruginosa [20], 2 µg/mL (≈ 4.16 µM) against Pseudomonas aeruginosa [21] and 4 µg/mL (≈ 8.32 µM) in the test on Pseudomonas aeruginosa [22].

For the molecule `CC(C)(O/N=C(\C(=O)N[C@@H]1C(=O)N2C(C(=O)[O-])=C(C[n+]3ccccc3)CS[C@H]12)c1csc(N)n1)C(=O)O` [CEFTAZIDIME], the MIC against Pseudomonas aeruginosa [1] is 4 µg/mL (≈ 7.32 µM); against Pseudomonas aeruginosa [2], 4 µg/mL (≈ 7.32 µM); in the test with Pseudomonas aeruginosa [3] it was 2 µg/mL (≈ 3.66 µM); against Pseudomonas aeruginosa [4], 4 µg/mL (≈ 7.32 µM); against Pseudomonas aeruginosa [5], 4 µg/mL (≈ 7.32 µM); against Pseudomonas aeruginosa [6], 4 µg/mL (≈ 7.32 µM). The MIC against Pseudomonas aeruginosa [7] is 2 µg/mL (≈ 3.66 µM); in the test on Pseudomonas aeruginosa [8], 1 µg/mL (≈ 1.83 µM); in the test with Pseudomonas aeruginosa [9], 4 µg/mL (≈ 7.32 µM); against Pseudomonas aeruginosa [10], 2 µg/mL (≈ 3.66 µM); in the test on Pseudomonas aeruginosa [11] it was 4 µg/mL (≈ 7.32 µM); with Pseudomonas aeruginosa [12], 2 µg/mL (≈ 3.66 µM). Further, the minimum inhibitory concentration (MIC) came to 2 µg/mL (≈ 3.66 µM) against Pseudomonas aeruginosa [13]; 4 µg/mL (≈ 7.32 µM) with Pseudomonas aeruginosa [14]; 2 µg/mL (≈ 3.66 µM) with Pseudomonas aeruginosa [15]; 1 µg/mL (≈ 1.83 µM) against Pseudomonas aeruginosa [16]; 2 µg/mL (≈ 3.66 µM) in the test on Pseudomonas aeruginosa [17]; 4 µg/mL (≈ 7.32 µM) with Pseudomonas aeruginosa [18]. Besides, the MIC came to 2 µg/mL (≈ 3.66 µM) against Pseudomonas aeruginosa [19], 2 µg/mL (≈ 3.66 µM) in the test on Pseudomonas aeruginosa [20], 4 µg/mL (≈ 7.32 µM) against Pseudomonas aeruginosa [21] and 4 µg/mL (≈ 7.32 µM) in the test with Pseudomonas aeruginosa [22].

Values taken from ChEMBL document CHEMBL1649517, “Effect of MexXY overexpression on ceftobiprole susceptibility in Pseudomonas aeruginosa” (2009).
